Assay results from different studies.
ALK: ALK tyrosine kinase receptor (ALK, Homo sapiens, UniProt Q9UM73)
ALK C1156Y: ALK tyrosine kinase receptor (ALK, Homo sapiens, UniProt Q9UM73, C1156Y)
ALK L1196M: ALK tyrosine kinase receptor (ALK, Homo sapiens, UniProt Q9UM73, L1196M)

With `Cc1cc(NC(=O)c2cccc3cc(-c4cccc5[nH]nc(N)c45)ccc23)ccc1F` the activity vs control was 140% (ALK; enzyme activity, inhibitor; 0.1 µM).
The remaining signal of `COc1cc2c(N3CCN(C(=O)Nc4ccc(OC(C)C)cc4)CC3)ncnc2cc1OCCCN1CCCCC1` is reported as 103% (ALK; cell-free assay; 0.5 µM).
`c1cnn2ncc(-c3ccnc(N4CCC45COC5)n3)c2c1` gave a remaining binding of 78% (ALK; binding; 1 µM).
With `CC(C)c1ccc(NC(=O)c2cccs2)c(-c2nc3ccccc3[nH]c2=O)c1` the activity vs control was 92% (ALK; enzyme activity, inhibitor; 1 µM).
For `Cc1ccc(Nc2nccc(N(C)c3ccc4c(C)n(C)nc4c3)n2)cc1S(N)(=O)=O`, the inhibition was 79% (ALK; enzyme activity, inhibitor; 10 µM).
For `O=C(O)c1cc(-c2ccc(C3CCNCC3)cc2)c2ccc(-c3ccc(C(F)(F)F)cc3)cc2c1`, the remaining binding was 100% (ALK; cell-free assay, competition with immobilised ligand; 1 µM).
`O=C(CSc1nc2nccnc2c(=O)n1CCc1ccccc1)Nc1nccs1` has an inhibition of 11% (ALK; enzyme activity, inhibitor; 10 µM).
`O=C(NCc1ncc(C(F)(F)F)cc1Cl)c1ccc2c(c1)C1(CCS(=O)(=O)CC1)[C@@H](C1CC1)N2S(=O)(=O)c1ccc(F)cc1` has a remaining binding of 100% (ALK C1156Y; cell-free assay, competition with immobilised ligand; 1 µM).
The activity vs control of `Cc1ccc(C(=O)NCc2ccsc2)cc1C#Cc1cn(C(C)C)c2ncnc(N)c12` is reported as 103% (ALK; enzyme activity, inhibitor; 1 µM).
For `CNCc1ccc(-c2cc(-c3nc(-c4ccc(S(=O)(=O)C(C)C)cc4)cnc3N)on2)cc1`, the inhibition was 4% (ALK; enzyme activity, inhibitor; 2 µM).
For `CN(C)c1ncc(F)c(-c2cnn3ncccc23)n1`, the remaining binding was 59% (ALK L1196M; binding; 1 µM).
The remaining activity of `Cc1[nH]c(/C=C2\C(=O)Nc3ccc(F)cc32)c(C)c1C(=O)N[C@H]1CCN(C(=O)N(C)C)C1` is reported as 109% (ALK; enzyme activity, inhibitor; 0.1 µM).
The inhibition of `CNC(=O)c1cc(Oc2ccc(NC(=O)Nc3ccc(Cl)c(C(F)(F)F)c3)cc2)ccn1` is reported as 45% (ALK; enzyme activity, inhibitor; 10 µM).
For `N#CCCc1ccc2c(c1)-c1[nH]c3ccc([N+](=O)[O-])cc3c1CC(=O)N2`, the remaining signal was 78.8% (ALK; cell-free assay; 0.5 µM).
For `Cc1ccc(NC(=O)c2ccc(C)c(C(F)(F)F)c2)cc1C#Cc1nn(C2CCC(O)CC2)c2ncnc(N)c12` (centres unmarked), the remaining signal was 92% (ALK; cell-free assay; 10 µM).
For `N[C@H]1CCN(c2nccc(-c3cnn4ncccc34)n2)C1`, the remaining binding was 85% (ALK; binding; 1 µM).
The remaining binding of `COc1cc(-c2cn(C3CCc4c(F)cccc4N(CC(F)(F)F)C3=O)nn2)ccc1-n1cnc(C)c1` (centres unmarked) is reported as 100% (ALK L1196M; cell-free assay, competition with immobilised ligand; 1 µM).
`Cc1ccc(C(=O)Nc2ccc(CN3CCN(C)CC3)c(C(F)(F)F)c2)cc1C#Cc1cnc2cccnn12` gave a remaining signal of 81% (ALK; cell-free assay; 23.5 nM).
For `Cc1ccc(NC(=O)c2ccc(CN3CCN(C)CC3)cc2)cc1Nc1nc(-c2cccnc2)cs1`, the remaining signal was 103% (ALK; cell-free assay; 0.5 µM).
With `O=C(NCCCC1CCCCC1)c1ccc(CNC(=O)c2cnn(-c3ccccc3)c2C(F)(F)F)cc1` the remaining binding was 100% (ALK L1196M; cell-free assay, competition with immobilised ligand; 0.1 µM).
The remaining activity of `O=C(Nc1cnn(-c2csc(C(=O)NC3COC3)c2)c1)Nc1ccccc1Cl` is reported as 101% (ALK; enzyme activity, inhibitor; 5 µM).
With `CCN(CC)CCNC(=O)c1c(C)[nH]c(/C=C2\C(=O)Nc3ccc(F)cc32)c1C` the remaining signal was 16.6% (ALK; cell-free assay; 0.5 µM).
`COc1cc2ncnc(Nc3ccc(Oc4ccccc4)c(C)c3C)c2cc1OC` gave an inhibition of -3% (ALK; enzyme activity, inhibitor; 1 µM).
The remaining binding of `CN(C(=O)c1ccccc1)c1cc(N(C)c2ccc3c(c2)CCc2ccc(C(=O)NCCN4CCOCC4)cc2C3=O)ccc1F` is reported as 100% (ALK L1196M; cell-free assay, competition with immobilised ligand; 1 µM).
With `C[C@@H]1CCN(c2nccc(-c3cnn4ncccc34)n2)C1` the remaining binding was 81% (ALK; binding; 1 µM).
`CCCOc1ccc([C@@H]2[C@@H](C(=O)O)[C@H](c3ccc4c(c3)OCO4)CN2CC(=O)Nc2c(CC)cccc2CC)cc1` has a remaining binding of 78% (ALK L1196M; cell-free assay, competition with immobilised ligand; 1 µM).
With `CCN(CC)CCNC(=O)c1c(C)[nH]c(/C=C2\C(=O)Nc3ccc(F)cc32)c1C` the remaining activity was 73% (ALK; enzyme activity, inhibitor; 0.1 µM).
With `COc1ccnn2ncc(-c3ccnc(N(C)C)n3)c12` the remaining binding was 100% (ALK C1156Y; binding; 1 µM).
The remaining binding of `CN(C)c1ncnc(-c2ccc3nc(Nc4cc(CN5CCN(C(=O)CC(F)(F)F)CC5)ccn4)[nH]c3c2)c1Cl` is reported as 79% (ALK L1196M; cell-free assay, competition with immobilised ligand; 1 µM).
With `COc1cc2nccc(Oc3ccc(NC(=O)c4c5n(n(-c6ccc(F)cc6)c4=O)CCCC5)cc3)c2cc1OC` the inhibition was -23% (ALK; enzyme activity, inhibitor; 0.1 µM).
`CN(CCCC(F)(F)F)c1nccc(-c2cnn3ncccc23)n1` gave a remaining binding of 100% (ALK C1156Y; binding; 1 µM).
With `Nc1ncnc2occ(-c3ccc(NC(=O)Nc4cc(C(F)(F)F)ccc4F)cc3)c12` the remaining signal was 1.8% (ALK L1196M; cell-free assay; 20 µM).
The remaining activity of `CCN(CC)c1ccc(C2=NNC(=O)CC2C)cc1[N+](=O)[O-]` (centres unmarked) is reported as 110% (ALK; enzyme activity, inhibitor; 10 µM).
With `C=CC(=O)Nc1cc(Nc2nccc(Nc3cc(Cl)c(F)cc3C(C)(C)O)n2)c(OC)cc1N1CC[C@@H](N(C)C)C1` the inhibition was 86% (ALK; enzyme activity, inhibitor; 1 µM).
`Cc1cnc(NC2CCOCC2)nc1-n1cnc(C(=O)NC(CN)c2cc(F)cc(Cl)c2)c1` (centres unmarked) gave a remaining activity of 122% (ALK; enzyme activity, inhibitor, radiometric; 1 µM).
The inhibition of `CNC(=O)c1cc2c(Oc3ccc(NC(=O)C4(C(=O)Nc5ccc(F)cc5)CC4)cc3)ccnc2cc1OC` is reported as 81% (ALK; enzyme activity, inhibitor, radiometric; 1 µM).
For `COc1ccc2c(c1)O[C@@H](c1ccc(OC)c(OC)c1)C[C@H]2NC(=O)C1(c2ccc3c(c2)OC(F)(F)O3)CC1`, the remaining binding was 100% (ALK; cell-free assay, competition with immobilised ligand; 1 µM).
The inhibition of `CC/C(=N\NC(=O)NCc1cccc(O)c1)c1ccc(O)c(C)c1O` is reported as -0.9% (ALK tyrosine kinase receptor (ALK, Homo sapiens, UniProt Q9UM73, F1174L); enzyme activity, inhibitor; 0.1 µM).
